Screening results: PubChem BioAssay, Johns Hopkins Ion Channel Center
An excerpt weighted towards active compounds, which were near 2.3% of everything screened.
TRPC6 activator – activates the mouse TRPC6 cation channel | Q61143 | HEK293-TRPC6 membrane potential dye fluorescence; stronger effect = higher value | B-score at 10 µM | hit rate 0.13% among 310,000;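 active = B-score of the integrated fluorescence ratio above library mean plus 3 SD, and starting fluorescence ratio within library mean plus 5 SD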;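 also: higher score means more depolarization so channel activation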
TRPC4 agonist – TRPC4 (mouse) channel activation; HEK293 TRPC4beta/mu-opioid, Fluo4 calcium fluorescence; stronger effect = higher value; hit rate 0.49% among 310,000; B-score at 10 µM; Q9QUQ5;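 active = B-score above 5 SD of library B-scores, and initial fluorescence ratio not above library mean plus 5 SD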;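 also: positive B-score marks a calcium rise read as TRPC4 activation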
Target sequence (Q9QUQ5 whole entry, looked up): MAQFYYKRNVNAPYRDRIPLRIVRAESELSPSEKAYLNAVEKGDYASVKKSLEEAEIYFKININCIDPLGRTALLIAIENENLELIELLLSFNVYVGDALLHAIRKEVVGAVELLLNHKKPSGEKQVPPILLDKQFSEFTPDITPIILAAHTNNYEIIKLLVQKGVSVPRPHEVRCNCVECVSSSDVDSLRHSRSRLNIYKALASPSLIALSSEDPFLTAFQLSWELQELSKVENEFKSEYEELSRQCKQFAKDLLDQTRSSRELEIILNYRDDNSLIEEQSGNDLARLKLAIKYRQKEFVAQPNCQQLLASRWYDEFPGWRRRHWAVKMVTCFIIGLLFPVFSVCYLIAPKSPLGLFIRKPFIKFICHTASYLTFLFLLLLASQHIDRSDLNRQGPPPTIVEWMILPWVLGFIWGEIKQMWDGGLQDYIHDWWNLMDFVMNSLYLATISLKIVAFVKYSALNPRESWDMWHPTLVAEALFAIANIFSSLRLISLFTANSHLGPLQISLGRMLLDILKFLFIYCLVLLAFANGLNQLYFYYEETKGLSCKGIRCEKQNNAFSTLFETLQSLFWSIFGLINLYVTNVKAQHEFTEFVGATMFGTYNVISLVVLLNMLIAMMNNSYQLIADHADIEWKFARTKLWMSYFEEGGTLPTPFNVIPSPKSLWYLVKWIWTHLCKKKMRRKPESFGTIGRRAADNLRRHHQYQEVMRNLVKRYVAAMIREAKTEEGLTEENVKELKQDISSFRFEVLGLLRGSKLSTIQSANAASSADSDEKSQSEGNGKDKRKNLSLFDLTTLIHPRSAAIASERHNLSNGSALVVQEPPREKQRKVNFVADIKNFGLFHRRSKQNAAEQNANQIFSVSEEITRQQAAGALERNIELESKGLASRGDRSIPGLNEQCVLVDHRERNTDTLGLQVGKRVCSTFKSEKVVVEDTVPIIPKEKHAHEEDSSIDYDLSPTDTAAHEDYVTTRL
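Technique: kinetic Fluo4 calcium fluorescence; Test system: TRPC4beta and mu-opioid receptor HEK293 stable cells; Measure: B-scored integrated calcium fluorescence ratio; Benchmarks: low control buffer alone, high control maximal DAMGO; Schedule: 45 min room-temperature Fluo4 loading, 110 s read.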
TRPC4 potent – TRPC4 (mouse) allosteric potentiation. Q9QUQ5. HEK293 TRPC4beta/mu-opioid, DAMGO EC20, Fluo-4 Ca2+ flux; stronger effect = higher value. B-score at 10 µM. hit rate 0.42% among 310,000. AID 2227;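 active = B-score of calcium response area above 5 SD of library B-scores, with initial fluorescence ratio within 5 SD of library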;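 also: B-score of integrated fluorescence ratio over time as area under calcium response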
TRPC4 inh – inhibitors of mouse TRPC4 channel; hit rate 0.39% among 300,000; B-score at 10 µM; Q9QUQ5; AID 2247; HEK293 TRPC4beta/mu-opioid, DAMGO-evoked Fluo4 calcium flux; stronger effect = lower value;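 active = B-score over 3 SD under the library average, no early fluorescence shift, positive overall ratio signal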
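material = TRPC4beta/mu-opioid receptor HEK293 cell line | probe or stimulus = sequential submaximal and maximal DAMGO stimulation | compound dosing = one concentration per compound | measured by = Fluo4 Ca2+ flux fluorescence | evaluation = integrated fluorescence ratio relative to baseline, converted to per-well B score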
TRPC6 inhibitor – inhibitors of mouse TRPC6 channel | Q61143 | HEK293-TRPC6, membrane potential dye, ACh-evoked depolarization; stronger effect = lower value | B-score at 10 µM | hit rate 1.1% among 310,000 | AID 2553;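 active = B-score under library mean minus 3 SD, initial fluorescence not abnormally high, positive integrated signal ratio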;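 also: B-score derived from integrated fluorescence ratio over the kinetic read; more negative B-score means stronger inhibition of depolarization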
TRPC4 spec 2 – second selectivity test of TRPC6 inhibitors: effect on mouse TRPC4; HEK293 TRPC4/MOR, membrane potential dye fluorescence; channel activated by saturating DAMGO dose; inhibition, % at 10 µM; AID 2776; hit rate 42% among 920; shares compounds with TRPC6 inhibitor;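 active = compounds whose fluorescence signal differed from control wells by over 3 SD, either direction, in both duplicate plates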
TRPC4 spec – mouse TRPC4 off-target activity of TRPC6 inhibitors. AID 2777. HEK293 TRPC4/mu-opioid, membrane potential fluorescence. hit rate 61% among 920. shares compounds with TRPC6 inhibitor. activity change, negative = inhibition, % at 10 µM;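 active = rise or fall in signal beyond 3 SD of buffer-only wells in both replicate plates, either sign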;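 also: integrated kinetic ratio of fluorescence range over baseline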
HEK293 MPD ctr 2-1 – parental HEK293 nonspecific activity of TRPC6 inhibitors, second screen. hit rate 31% among 920. shares compounds with TRPC6 inhibitor. parental HEK293 membrane potential dye fluorescence; maximal acetylcholine challenge after compound addition. signal change vs control, % at 10 µM;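 active = membrane potential signal moving either way by over 3 SD of the maximum-effect control, in both duplicate plates, meaning non-specific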
HEK293 MPD ctr-1 – parental HEK293 nonspecific activity of TRPC6 inhibitors | shares compounds with TRPC6 inhibitor | parental HEK293 membrane potential dye fluorescence | membrane potential signal change, % at 10 µM | hit rate 60% among 920;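 active = membrane potential signal shifting up or down by more than 3 SD of buffer-only wells, on both duplicate plates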
HEK293 MPD ctr-2 – counter-screen for TRPC6 modulators: effect in parental HEK293 cells; shares compounds with TRPC6 inhibitor; membrane potential signal change, % at 10 µM; AID 488924; hit rate 51% among 2,400; membrane potential dye fluorescence;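 active = membrane potential signal moves up or down beyond 5 SD from buffer-only wells, on both duplicate plates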
HEK293 MPD ctr 2-2 – second check of TRPC6 modulator effects in parental HEK293 cells | inhibition, % at 10 µM | hit rate 14% among 2,400 | membrane potential dye fluorescence; after compound, maximal acetylcholine stimulation | AID 488926 | shares compounds with TRPC6 inhibitor;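 active = membrane potential signal drops by more than 5 SD from the mean control signal, in both duplicate plates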;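 also: plate controls were acetylcholine ECmax control wells for no effect and buffer only wells for full effect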
TRPC4 ctr mod – tests whether TRPC6 modulators also affect mouse TRPC4; percent change from control (negative = decrease, positive = increase), % at 10 µM; AID 488927; HEK293 TRPC4/mu-opioid, membrane potential fluorescence; hit rate 69% among 2,400; shares compounds with TRPC6 inhibitor;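 active = membrane potential signal moved up or down beyond 5 SD of buffer control wells, in both duplicate plates, actives on both sides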;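 also: plate controls were assay buffer wells for no effect and DAMGO maximal-effect wells for full effect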
TRPC4/MOR inh 2 – second check of whether TRPC6 modulators also affect mouse TRPC4. shares compounds with TRPC6 inhibitor. HEK293 TRPC4/mu-opioid, membrane potential dye fluorescence; stimulated with maximal-effect DAMGO. inhibition, % at 10 µM. hit rate 55% among 2,400;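 active = drop in membrane potential signal beyond 5 SD of the control wells in both duplicate plates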;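 also: TRPC4 counter screen for TRPC6 hits run under conditions tuned for TRPC6 not TRPC4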
TRPC6 inh conf – confirmation of mouse TRPC6 inhibitors; shares compounds with TRPC6 inhibitor; HEK293-TRPC6, membrane potential dye, ACh-evoked depolarization; inhibition, % at 10 µM; hit rate 43% among 3,300;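 active = fluorescence ratio falls more than 5 SD below the full-stimulation control mean, in both duplicate runs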;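 also: integrated fluorescence ratio of peak minus minimum over baseline after agonist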
TRPC6 act confirm – mouse TRPC6 activator confirmation; shares compounds with TRPC6 inhibitor; HEK293-TRPC6 membrane potential dye fluorescence, FDSS; activation, % at 10 µM; hit rate 11% among 2,800;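 active = ratio signal rise beyond 5 SD above unstimulated control wells' mean, seen in both duplicate runs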;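 also: plate controls were buffer EC0 wells for no effect and acetylcholine ECmax response for full effect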
An asterisk follows results filed as active; i = inactive; nt = not tested or not shown.

SMILES	TRPC6 activator	TRPC4 agonist	TRPC4 potent	TRPC4 inh	TRPC6 inhibitor	HEK293 MPD ctr-2	HEK293 MPD ctr 2-2	TRPC4 ctr mod	TRPC4/MOR inh 2	TRPC6 inh conf	TRPC6 act confirm	others
CCN1CCN(Cc2ccc(NC(=O)CC3Oc4ccc(C)cc4NC3=O)cc2)CC1 (stereo not drawn)	i	i	i	i	i	nt	nt	nt	nt	nt	nt
COc1ccc(S(=O)(=O)N2CCc3cc(OC)c(OC)cc3C2)cc1	i	i	i	i	-7.1*	nt	nt	nt	nt	i	i	TRPC4 spec 2=i;TRPC4 spec=i;HEK293 MPD ctr 2-1=i;HEK293 MPD ctr-1=i
COc1ccc(Cl)cc1C(=O)CSc1nc(N)cc(N)n1	13*	i	i	i	-8.5*	i	i	i	i	72%*	173%*
CC(=O)C1CCN(Cc2ccccc2)CC1	i	i	i	i	i	nt	nt	nt	nt	nt	nt
COc1ccc(S(=O)(=O)N2CCCC(C(=O)NCCC(C)C)C2)cc1 (stereo not drawn)	i	i	i	i	i	nt	nt	nt	nt	nt	nt
O=C(/C=C/c1ccccc1)C1=C(O)C(=O)N(CCO)C1c1ccccc1[N+](=O)[O-] (stereo not drawn)	13*	i	i	i	i	120%*	i	16%*	i	i	62%*
CCCCCCOc1ccc(/C(C)=N/NC2=NCCN2)cc1[N+](=O)[O-]	i	i	i	i	i	nt	nt	nt	nt	nt	nt
CC1=Nc2ccccc2/C1=C/c1sc(=N)n(-c2nccs2)c1O	36*	i	i	i	i	714%*	i	110%*	i	i	192%*
O=C(C1=NN[C@@H]2C(=O)N(c3cccc(C(F)(F)F)c3)C(=O)[C@H]12)c1cnccn1	i	i	i	i	i	nt	nt	nt	nt	nt	nt
O=C1CCCc2ccccc2N1Cc1ccc(F)cc1	i	i	i	i	i	nt	nt	nt	nt	nt	nt
CCCNC(=O)Cn1c(=O)/c(=C\c2ccc(-c3ccc([N+](=O)[O-])cc3)o2)s/c1=C\C(=O)C(C)(C)C	33*	i	i	i	i	978%*	i	274%*	i	i	281%*
COc1ccc(CNc2ccc(Cl)cc2)cc1Cn1ccnc1	i	i	i	i	-5.2*	i	i	i	56%*	i	i
Cc1ccc2sc(N(CCCN(C)C)C(=O)c3ccc(S(=O)(=O)N4CCc5ccccc5C4)cc3)nc2c1C	i	i	i	i	i	nt	nt	nt	nt	nt	nt
Cc1ncc(CSc2nc3ccccc3[nH]2)c(N)n1	i	i	i	i	i	nt	nt	nt	nt	nt	nt
COC(=O)c1ccc(N2CCN(C)CC2)c(NC(=O)c2cccnc2)c1	i	50*	i	i	-8.5*	-444%*	84%*	-76%*	56%*	55%*	i
CC(=O)Nc1nc(-c2ccc(Cl)cc2)ns1	i	i	i	i	i	nt	nt	nt	nt	nt	nt
Cc1ccc(C(=O)N2CCN(c3ncc(C(F)(F)F)cc3Cl)CC2)s1	i	i	i	i	i	nt	nt	nt	nt	nt	nt
Cc1nn(-c2ccccc2)c(N2CCCC2)c1/C=N/Nc1ccc(S(N)(=O)=O)cc1[N+](=O)[O-]	i	i	i	i	-5.5*	i	i	-10%*	54%*	i	i
N=c1sccn1CC(=O)Nc1cc(Cl)ccc1Oc1ccccc1	i	i	i	i	-9.6*	nt	nt	nt	nt	69%*	i	TRPC4 spec 2=24%*;TRPC4 spec=i;HEK293 MPD ctr 2-1=i;HEK293 MPD ctr-1=i
Cc1ccc(S(=O)(=O)N(C)C)cc1NC(=O)C(C)Sc1ccccc1 (stereo not drawn)	i	i	i	i	i	nt	nt	nt	nt	nt	nt
CCOc1cc(C(=O)NN2CCOCC2)cc(OCC)c1OCC	i	i	i	i	i	nt	nt	nt	nt	nt	nt
O=C(N/N=C/c1c[nH]c2ccccc12)c1cc(Br)ccc1O	i	i	i	i	-6.3*	i	i	i	60%*	44%*	i
CCOC(=O)N1CCC(NC2CCCCCCC2)CC1	i	i	i	i	-8.5*	nt	nt	nt	nt	i	nt	TRPC4 spec 2=i;TRPC4 spec=i;HEK293 MPD ctr 2-1=i;HEK293 MPD ctr-1=3.0%*
Cc1ccc(CNC(=O)C2CCCN2S(=O)(=O)c2ccc(Cl)cc2)cc1 (stereo not drawn)	i	i	i	i	-5.4*	i	i	i	i	i	i
O=C(O)C[C@@H](O)C(=O)O	i	i	i	i	i	nt	nt	nt	nt	nt	nt
CCN(CC)C(=O)C1CCCN(C(=O)CCn2nnnc2CN2CCOCC2)C1 (stereo not drawn)	i	i	i	i	i	nt	nt	nt	nt	nt	nt
Fc1ccc([C@@H]2CCNC[C@H]2COc2ccc3c(c2)OCO3)cc1	i	142*	i	i	-5.3*	i	64%*	39%*	95%*	72%*	i	TRPC4 spec 2=14%*;TRPC4 spec=47%*;HEK293 MPD ctr 2-1=i;HEK293 MPD ctr-1=0.5%*
CCOC(=O)c1ccc(NC(=S)NCc2ccc(S(N)(=O)=O)cc2)cc1	i	i	i	i	-5.3*	i	i	i	i	48%*	nt
COc1cccc2sc(N(CCN(C)C)C(=O)/C=C/c3cccs3)nc12	i	i	i	i	-6*	i	i	-9.5%*	72%*	43%*	i
